In ChEMBL document CHEMBL1138768, “A locally active antiinflammatory macrolide (MLD987) for inhalation therapy of asthma” (J Med Chem, 2004) one finds Ki, ED50 and IC50 data, which are given here for two molecules.

The nature of experiment [1]: Inhibitory activity against calcineurin phosphatase. Set-up: species or system Homo sapiens.
The subject of experiment [2] is Rattus norvegicus. Put plainly: Oral dose that inhibits by 50% the allergen OA-induced eosinophil influx in to the airway lumen of actively sensitized rats after -6h, +24h treatment schedule. It is filed as functional. In short, it runs like this:
(§1)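 Actively sensitized Brown-Norway rats challenged with ovalbumin (OA). Compound given intratracheally, orally or i.v. either 1 h or 6 h before challenge, with a second dose 24 h after challenge. Eosinophils counted in bronchoalveolar lavage fluid; ED50 is the dose inhibiting OA-induced eosinophil influx by 50%; n = 5–20 rats.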

Experiment [3] relates to Rattus norvegicus. Put plainly: Intravenous dose that inhibits by 50% the allergen OA-induced eosinophil influx in to the airway lumen of actively sensitized rats after -1h, +24h treatment schedule. It is filed as functional. A digest of the protocol: as §1
The species named for experiment [4] is Rattus norvegicus. The experiment in a line: Intratracheal dose that inhibits by 50% the allergen OA-induced eosinophil influx in to the airway lumen of actively sensitized rats after -6h, +24h treatment schedule. The format is functional. The conditions noted are these: Trachea, inhaled or nasal. In short, it runs like this: as §1
Experiment [5] in a line: Inhibitory activity against PPD-induced proliferation of human peripheral blood mononuclear cell (HPBMNC). It is filed as functional. A digest of the protocol:
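Human peripheral blood mononuclear cells isolated from blood, stimulated with PPD (M. tuberculosis purified protein derivative). Proliferation read after 5 days in medium with 20% fetal calf serum. Mean IC50 ± SEM (n = 3–6) or the mean of two experiments.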

Experiment [6] can be described thus: Inhibitory activity against IFN-gamma production (Anti-CD3 monoclonal antibody stimulated and cultured CD4 positive cells purified from human peripheral blood mononuclear cell). The format is functional, cell-based.
Another experiment relates to PBMC. Put plainly: Inhibitory activity against murine mixed lymphocyte reaction. The following applies: Mus musculus.
Experiment [7] is described as follows: Inhibitory activity against IL-5 production (Anti-CD3 monoclonal antibody stimulated and cultured CD4 positive cells purified from human peripheral blood mononuclear cell). The format is functional, cell-based.
A short description of experiment [8]: Inhibitory activity against IL-2 receptor in human T-cell jurkat cell line stimulated by phytohemagglutininin and phorbol myristate acetate. The format is cell-based. In short, it runs like this: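 Jurkat human T-cell line carrying an IL-2 reporter gene, stimulated with phytohemagglutinin plus phorbol myristate acetate. Values are mean IC50 ± SEM (n = 3–6) or the mean of two experiments.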

For experiment [9], the system named is Rattus norvegicus. The experiment in a line: Intravenous dose that inhibits by 50% the allergen OA-induced eosinophil influx in to the airway lumen of actively sensitized rats after -6h, +24h treatment schedule. The format is functional. A digest of the protocol:
as §1

For experiment [10], the species on record is Rattus norvegicus. Put plainly: Intratracheal dose that inhibits by 50% the allergen OA-induced eosinophil influx in to the airway lumen of actively sensitized rats after -1h, +24h treatment schedule. It is filed as functional. The following applies: Trachea, inhaled or nasal. A digest of the protocol: as §1
The test system of experiment [11] is Rattus norvegicus. Put plainly: Oral dose that inhibits by 50% the allergen OA-induced eosinophil influx in to the airway lumen of actively sensitized rats after -1h, +24h treatment schedule. It is filed as functional. A digest of the protocol:
as §1

What is called Ki is the dissociation constant of the complex between target and ligand, obtained from inhibition or displacement. A word on the ED50: it is the midpoint of the dose-response relation. The term IC50 denotes the point on the concentration scale where inhibition reaches its midpoint. A higher IC50 goes with a need for much substance. In the case of `C=CC[C@@H]1/C=C(\C)C[C@H](C)C[C@H](OC)[C@H]2O[C@@](O)(C(=O)C(=O)N3CCCC[C@H]3C(=O)O[C@H](/C(C)=C/[C@@H]3CC[C@@H](O)[C@H](OC)C3)[C@H](C)[C@@H](O)CC1=O)[C@H](C)C[C@@H]2OC` [TACROLIMUS ANHYDROUS], the Ki in experiment [1] was found to be 35 nM. The ED50 came to 3 mg/kg in the experiment on Rattus norvegicus [2]; 0.3 mg/kg with Rattus norvegicus [3]; 0.3 mg/kg in the experiment filed under Rattus norvegicus [4]; 0.3 mg/kg in the experiment on Rattus norvegicus [9]; 0.3 mg/kg in the experiment listed under Rattus norvegicus [10]; 10 mg/kg in the experiment with Rattus norvegicus [11]. Moreover, the IC50 in [5] was 0.18 nM; in experiment [6] it was 0.06 nM; with PBMC it was 0.29 nM; in experiment [7] it was 0.06 nM; in experiment [8] it was 0.19 nM.
For the molecule `CCCC1O[C@@H]2C[C@H]3[C@@H]4CCC5=CC(=O)C=C[C@]5(C)[C@H]4[C@@H](O)C[C@]3(C)[C@]2(C(=O)CO)O1` (stereo not given in full) [BUDESONIDE], the IC50 came to 0.32 nM in [6] and 0.12 nM in [7]. For the same molecule, the median effective dose (ED50) in the experiment filed under Rattus norvegicus [10] came to 0.5 mg/kg.
